Laboratory results as given in publication PMC4633019 (Journal of natural products, 2015).
≈ marks a conversion by molar mass, not a printed value. Where a SMILES comes first, the peptide text is derived from it. [ ]: non-standard residue; d: D form. The star is where a group is joined. Sta = CC(C)C[C@H](N)[C@@H](O)CC(=O)O; Isovaleryl = CC(C)CC(=O)*

Experiments:
HEK293 cells = assay: Mammalian cell viability assay; type: cell-based, human; conditions: up to highest tested concentrations
Summary of the method: (§1)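 Viability was read with Cell TiterGlo reagent, used according to the manufacturer's instructions, in 1536-well format with a plate-imager read-out. The same procedure was applied to human RBCs.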

HepG2 cells = assay: Mammalian cell viability assay; type: cell-based, human; conditions: up to highest tested concentrations
Summary of the method: as §1

[1] = test system: Plasmodium falciparum (cp250, Dd2, HB3, 7G8, GB4 lines); assay: SYBR Green DNA-staining parasite viability assay; type: cell-based
Summary of the method: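 Infected RBCs (0.3% parasitemia, 2.5% hematocrit final) in culture medium received pin-transferred test compound. Incubated 72 h at 37 °C in humidified 5% CO2. Lysis buffer was then added (20 mM Tris-HCl, 10 mM EDTA, 0.16% saponin, 1.6% Triton-X, 10× SYBR Green I), followed by overnight incubation at 22–24 °C in the dark. Fluorescence was read at 485/535 nm. Controls: artemisinin and mefloquine as positive, DMSO as negative.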

Jurkat cells = conditions: cited from earlier work
[2] = test system: P. falciparum plasmepsins (aspartyl protease activity of Pf extracts); assay: Plasmepsin protease assay with P. falciparum extract and FRET peptide substrate; type: biochemical, Plasmodium falciparum; conditions: freshly prepared P. falciparum extracts

COCC(=O)N[C@@H](C(=O)N1NCCC[C@H]1C(=O)N[C@@H](Cc1ccccc1)[C@@H](O)[C@H](C)C(=O)N[C@@H]1CCN(C(N)=O)C1=O)[C@H](O)C(C)C [25-epi-actinoramide A]
toxicity to HEK293 cells (in words) (HEK293 cells): no toxicity
toxicity to HepG2 cells (in words) (HepG2 cells): no toxicity

COCC(=O)N[C@@H](C(=O)N1NCCC[C@H]1C(=O)N[C@@H](Cc1ccccc1)[C@@H](O)[C@H](C)C(=O)NC1CNC(=O)NC1=O)[C@H](O)C(C)C (stereo partly drawn) [Actinoramide F, actinoramide F]
antimalarial activity (in words) [1]: no antimalarial activity

COCC(=O)N[C@@H](C(=O)N1NCCC[C@H]1C(=O)N[C@@H](Cc1ccccc1)[C@@H](O)[C@H](C)C(=O)N[C@H]1CCN(C(N)=O)C1=O)[C@H](O)C(C)C [actinoramide A]
toxicity to HEK293 cells (in words) (HEK293 cells): no toxicity
EC50 (cytotoxicity) (Jurkat cells): ≈ 60 μg/mL
toxicity to HepG2 cells (in words) (HepG2 cells): no toxicity

COCC(=O)N[C@@H](C(=O)N1N=CCC[C@H]1C(=O)N[C@@H](Cc1ccccc1)[C@@H](O)[C@H](C)C(=O)N[C@H]1CCN(C(N)=O)C1=O)[C@H](O)C(C)C [actinoramide D]
decrease in potency (vs actinoramide A) ([1]; depending on the parasite strain): 6–20 fold

COCC(=O)N[C@@H](C(=O)N1NCCC[C@H]1C(=O)N[C@@H](Cc1ccccc1)[C@@H](O)[C@H](C)C(=O)N[C@H]1CCC(=O)NC1=O)[C@H](O)C(C)C [padanamide B, reference compound]
EC50 (cytotoxicity) (Jurkat cells): ~20 µg/mL (≈ 30.9 µM)

CC(C)CC(=O)N[C@H](C(=O)N[C@H](C(=O)N[C@@H](CC(C)C)[C@@H](O)CC(=O)N[C@@H](C)C(=O)N[C@@H](CC(C)C)[C@@H](O)CC(=O)O)C(C)C)C(C)C [pepstatin] (Isovaleryl-VV[Sta]A[Sta]-OH)
inhibition of aspartyl protease (plasmepsin) activity (in words) [2]: potently inhibited
